# Compound activity: PubChem, several laboratories
# A selection: hits, their analogues and other compounds. The true share with any hit is near 4.4%.
# AI-2 QS modul – Vibrio harveyi AI-2 quorum sensing modulators, primary screen, JMH597 strain, luminescence/OD600 ratio. Vibrio harveyi JMH597 AI-2 luminescence/OD600 ratio, 9 h; active compounds read low; strain lacks LuxN and CqsS sensors; 0 = neutral-control median. activity change, % at 7.5 µM. 300,000 tested, 0.4% active. AID 2094, 2009; in the data active means activity change below about -75%, passing the limit was not always enough; inconclusive means no clear call, values can overlap the other calls;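 further: luminescence divided by OD600 gain over 9 h not by final OD600 alone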
# MsrA inhibitor – bovine MsrA enzyme inhibitors, primary screen, biochemical, absorbance, HTS; Methionine sulfoxide reductase A (Bos taurus); inhibition, % at 15.5 µM; purified bovine MsrA, absorbance read-out; 360,000 tested, 0.75% active; in the data active means inhibition above about 4.5%;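 further: 0% = vehicle wells with enzyme and 100% = reference inhibitor wells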
# HTR2A ag – mouse Htr2a agonists via beta-arrestin recruitment, primary screen, cell-based, luminescence; 5-hydroxytryptamine receptor 2A (Mus musculus), P35363; CHO-K1 mHTR2A beta-arrestin complementation; percent of 30 µM serotonin response; AID 624169, 2012; 360,000 tested, 0.66% active; activation, % at 7.6 µM;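 active means activation above a run cutoff, the mean activation of all tested compounds plus 3 SD, cut at about 14% in these data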;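 further: 0% = plate median of compound wells and 100% = 30 µM serotonin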
# Target sequence (P35363 whole entry, looked up): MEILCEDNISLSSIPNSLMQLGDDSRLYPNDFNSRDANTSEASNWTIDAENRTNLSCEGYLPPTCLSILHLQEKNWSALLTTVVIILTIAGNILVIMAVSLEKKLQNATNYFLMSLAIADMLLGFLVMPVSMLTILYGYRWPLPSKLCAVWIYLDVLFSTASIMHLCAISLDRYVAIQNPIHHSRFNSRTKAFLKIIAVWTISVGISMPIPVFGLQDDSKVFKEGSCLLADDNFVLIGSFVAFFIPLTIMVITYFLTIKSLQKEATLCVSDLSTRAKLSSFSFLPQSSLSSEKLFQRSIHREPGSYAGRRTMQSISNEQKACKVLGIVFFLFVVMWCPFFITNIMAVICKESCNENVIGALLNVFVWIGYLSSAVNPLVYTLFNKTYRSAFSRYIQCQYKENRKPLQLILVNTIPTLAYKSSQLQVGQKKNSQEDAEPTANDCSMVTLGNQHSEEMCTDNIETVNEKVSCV
# AHR act – AHR activators, primary screen, cell-based, luminescence, luciferase reporter, human. activation, % at 5 µM. 320,000 tested, 2.5% active. AID 2796, 2010. AHR-responsive luciferase reporter cells; in the data active means activation above about 47%;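 further: 0% = vehicle wells and 100% = reference agonist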
# TbMetRS inhib – T. brucei MetRS inhibitors, primary screen, biochemical, luminescence; AID 624268, 2012; inhibition, % at 11.9 µM; purified T. brucei MetRS, ATP depletion, Kinase-Glo luminescence; 360,000 tested, 0.4% active; methionyl-tRNA synthetase (Trypanosoma brucei brucei);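 active means inhibition above a per-plate cutoff of the control wells' mean inhibition plus 3 SD, cut at about 5.5% in these data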;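 further: 0% = DMSO wells median and 100% = median of wells with control inhibitor compound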
#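 Material: parasite MetRS enzyme / Replication: singlicate, one well per compound / Signal: luminescence of leftover ATP / Schedule: 2 h aminoacylation at 25 °C after 15 min preincubation / Medium: HEPES-MgCl2-KCl buffer plus DTT, spermine, BSA, pyrophosphatase / Doses: 11.9 µM single point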
# bovine MsrA act – bovine MsrA enzyme activators, primary screen, biochemical, absorbance, HTS; Methionine sulfoxide reductase A (Bos taurus); purified bovine MsrA, absorbance read-out; activation, % at 10.6 µM; 360,000 tested, 0.3% active; AID 602163, 2012; in the data active means activation above about 7.5%;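 further: 0% = vehicle and 100% = reference activator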
# OPRM1 ag – OPRM1 agonists via beta-arrestin recruitment, confirmation, counter-screen for mouse HTR2A agonist project, cell-based, luminescence, single concentration. 2,300 tested, 5.3% active. AID 624380, 2012. shares compounds with HTR2A ag. activation, % at 9.3 µM. U2OS OPRM1 beta-arrestin PathHunter; DMSO 0%, DAMGO 9.3 µM 100%;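 active means mean activation above the mean of DMSO-only wells plus 3 SD, cut at about 0.5% in these data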
# m5-HT2A ag conf – mouse HTR2A agonists, beta-arrestin recruitment, confirmation, cell-based, luminescence, CHO-K1 PathHunter, triplicate. activation, % at 7.6 µM. AID 624381, 2012. 2,300 tested, 19% active. DMSO 0%, 30 µM serotonin 100%. shares compounds with HTR2A ag;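 active means mean activation across triplicates above the hit threshold derived in the original primary screen, cut at about 15% in these data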
# * marks the source's active call; other numbers are inactive results; ? = inconclusive; / = no result shown.
SMILES,AI-2 QS modul,MsrA inhibitor,HTR2A ag,AHR act,TbMetRS inhib,bovine MsrA act,OPRM1 ag,m5-HT2A ag conf
CN(C)CCCn1c(NC(=O)C2CCCCC2)nc2ccccc21,6,-2,20*,0,0,-1,-1,4
CCCCN(C)C(=O)c1sc(=O)n(CC(=O)c2ccccc2OC)c1C,/,2,-4,/,0,0,/,/
CC1Cc2ccccc2N1C(=O)c1ccc(F)c(S(=O)(=O)N2CCOCC2)c1 (centres undefined),/,0,9,10,0,-3,/,/
O=C(NCc1ccncc1)c1ccc(NS(=O)(=O)c2ccccc2)cc1,-5,-1,1,13,0,-4,/,/
CCOCCn1c(CN2CCN(CC)CC2)nc2c1c(=O)n(C)c(=O)n2C,7,1,48*,-1,-1,-1,0,-1
O=C(c1cccc(Cl)c1)N1CCN(S(=O)(=O)c2ccc(Cl)s2)CC1,/,0,16*,0,0,-2,0,-3
NC(=O)C1C2C=CC(C2)C1c1ccccc1 (centres undefined),/,0,-2,/,0,2,/,/
O=C(COc1ccccc1)Nc1nnc(-c2ccc(F)cc2)o1,?,0,17*,3,-1,-7,-1,2
COc1ccccc1C(=O)N1CCN(C(=O)[C@@H](Cc2ccccc2)NC(=O)[C@H]2O[C@@H](n3ccc(N)nc3=O)[C@H](O)[C@@H]2O)CC1,/,0,/,/,/,/,/,/
O=C(c1ccco1)N1CCN(c2nc3ccsc3c(=O)s2)CC1,30,0,42*,-1,1,-3,-1,9
CN(C)c1ccc(C(c2ccc(N(C)C)cc2)C(O)c2ccccc2)cc1 (centres undefined),/,0,-5,/,0,-2,/,/
c1cnc(N2CCN(Cc3c[nH]c4ccccc34)CC2)nc1,6,1,29*,4,0,6,-1,93*
Cc1ccc(P(=O)(CO)c2ccc(C)cc2)cc1,/,1,15*,0,-1,-4,-1,-5
NC[C@H](O)c1ccc(O)c(O)c1,/,-1,36*,-1,-1,-3,0,143*
CCC(C)NC(=O)C1CCN(S(=O)(=O)c2cc([N+](=O)[O-])ccc2Cl)CC1 (centres undefined),29,0,24*,2,-1,-7,0,-2
CCN(CC)CCNC(=O)c1ccc(NCN2C(=O)NC(c3ccccc3)(c3ccccc3)C2=O)cc1,/,1,/,/,/,/,/,/
Nc1ccn([C@@H]2O[C@H](CNCc3ccc(-c4cc(C(F)(F)F)ccc4Cl)o3)[C@@H](O)[C@H]2O)c(=O)n1,/,1,13,/,1,-8,/,/
CC(CNC(=O)CCCn1ncn2c(cc3occc32)c1=O)c1ccccc1 (centres undefined),-3,0,16*,4,-1,-8,-1,-6
CCNC(=S)NNC(=O)c1ccccc1OC(F)F,9,-1,1,0,0,-3,/,/
CC(C)Sc1cc(N2CCOCC2)nc(-c2ccc(Cl)cc2)n1,16,1,14*,1,-1,-3,0,9
c1ccc(Oc2ncnc3oc(-c4ccccc4)cc23)cc1,-18,0,3,5,-1,-3,/,/
O=C(COC(=O)c1ccc(Cl)c(S(=O)(=O)N2CCCCC2)c1)NCCc1ccccc1,/,0,1,/,-1,-11,/,/
Cc1onc(-c2c(F)cccc2Cl)c1-c1ncc(-c2ccc(Cl)cc2)o1,/,-1,/,/,/,/,/,/
COc1cc(/C=N/NC(=O)CC(=O)NC2CCCCC2)ccc1O,18,0,16*,3,0,-5,0.9*,5
CC(=O)N1CCc2cc(C(=O)CN3CCN(c4ccccn4)CC3)ccc21,9,1,18*,1,0,-6,-1,117*
SMILES,AI-2 QS modul,MsrA inhibitor,HTR2A ag,AHR act,TbMetRS inhib,bovine MsrA act,OPRM1 ag,m5-HT2A ag conf
O=C(c1ccco1)N1CCN(c2ncnc3scc(-c4ccc(F)cc4)c23)CC1,30,1,3,2,-1,-13,/,/
CC(C)[C@H](NC(=O)c1ccc(C(C)(C)C)cc1)C(=O)N1CCN(Cc2ccc3c(c2)OCO3)CC1,/,0,34*,4,0,-5,0,70*
CCOC(=O)c1ccc(N2C(=O)Cc3ccccc3C2=O)cc1,4,0,1,0,0,-4,/,/
C[C@@H]1CN([C@H](C)CO)C(=O)c2c(c3ccccc3n2C)-c2ccccc2CO[C@@H]1CN(C)C(=O)CCN(C)C,/,1,/,/,/,/,/,/
C[C@]12c3[nH]c4ccc(Cl)cc4c3CCN1C(=O)[C@@H](CC(=O)NCCC1=CCCCC1)C[C@@H]2C(=O)N1CCOCC1,/,1,23*,/,-1,0,-1,-6
Cn1nc(-c2ccccc2)c(C(=O)Nc2ccc(Cl)cc2)c1Cl,16,0,5,1,-1,-4,/,/
CCn1c(O)c(/C=C2\C=NN=C2c2ccc(C)cc2)sc1=S,0,-1,0,-1,0,-4,/,/
C[C@H]1CCCCO[C@H](CN(C)Cc2ccccc2)[C@@H](C)CN([C@@H](C)CO)C(=O)c2cc(NC(=O)CCC(F)(F)F)ccc2O1,/,1,23*,/,0,2,-1,0
CCN(CC)C(=O)[C@H]1CC(CC(=O)NCc2ccc(OC)c(OC)c2)C(=O)N2CCc3c([nH]c4ccc(OC)cc34)[C@]12C (some centres undefined),/,1,-2,/,-1,-2,/,/
Cn1c(Cc2cccs2)nnc1SCC(=O)Nc1ccc(F)cc1F,17,0,15*,3,0,-6,0,-4
O=C(N/N=C/c1ccccc1Cl)C1CC1,11,1,15*,4,-1,-9,0,-5
COc1ccc(CNC(=O)CCNS(=O)(=O)c2cc(Br)cnc2N)cc1,2,/,0,2,0,-4,/,/
